Type in all cases: cell-based
Test [1] addresses T1, Interleukin-5 (Mus musculus) (UniProt P04401).
T1 sequence (whole entry): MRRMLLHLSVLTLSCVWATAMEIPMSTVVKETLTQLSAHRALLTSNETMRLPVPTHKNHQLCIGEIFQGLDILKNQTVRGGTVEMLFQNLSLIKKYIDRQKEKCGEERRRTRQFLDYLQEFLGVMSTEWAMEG
In words: Inhibition of interleukin-5 in mouse Y16 cells at 30 uM. In short, it runs like this: (§1)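 IL-5-dependent mouse pro-B Y16 cells were incubated with 3 units/mL mIL-5 for 48 h, with or without test sample. Cell metabolism was then read with the tetrazolium salt WST-1 as an index of proliferation.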

The next test has as its target T2, Interleukin-5 (Mus musculus, UniProt P04401).
T2 sequence (P04401 whole entry): T1 sequence (whole entry)
The experiment in a line: Inhibition of interleukin-5 in mouse Y16 cells. In short, it runs like this:
as §1

The target in test [2] is T1, Interleukin-5 (Mus musculus). The experiment in a line: Inhibition of interleukin-5 in mouse Y16 cells at 50 uM. In short, it runs like this:
as §1

Usually inhibition stands for the relative decrease from the control value, in per cent. A low value points to little suppression. Usually IC50 stands for the midpoint of a concentration-inhibition curve.

Values joined by “and” are separate entries in the source; they are usually repeats but may differ in a detail not shown here. Identical values can stand only once.

`O=c1c(CNCCO)coc2cccc(OCC3CCCCC3)c12`: the inhibition in test [1] was determined as 13%. At Interleukin-5, this compound yielded an IC50 greater than 50 µM.

With `O=c1c(CNCc2ccccc2)coc2cccc(OCC3CCCCC3)c12`, the inhibition in test [1] turned out to be 32%. The compound also had a 50% inhibitory concentration (IC50) against Interleukin-5 greater than 50 µM.

Take `O=c1c(CNc2ccccc2)coc2cccc(OCC3CCCCC3)c12`: the inhibition in test [1] came to 14%. For the same compound, the IC50 on Interleukin-5 was greater than 50 µM.

`COc1ccc(NCc2coc3cccc(OCC4CCCCC4)c3c2=O)cc1` gave an inhibition in test [1] of 31%. The compound also gave a 50% inhibitory concentration (IC50) at Interleukin-5 greater than 50 µM.

`CC(C)(CO)NCc1coc2cccc(OCC3CCCCC3)c2c1=O` came in with an inhibition in test [1] of 63%. For the same compound, at Interleukin-5, 26.4 µM corresponded to half-maximal inhibition (IC50).

Consider `COc1ccc(CNCc2coc3cccc(OCC4CCCCC4)c3c2=O)cc1`, for which the inhibition in test [1] stood at 43%. This compound displayed an IC50 against Interleukin-5 greater than 30 µM.

In turn, `O=c1c(CNC(CO)CC2CCCCC2)coc2cccc(OCC3CCCCC3)c12` (centres undefined) came in with an inhibition in test [1] of 93%. This compound returned an IC50 at Interleukin-5 of 17.3 µM.

Turning to `O=c1c(CNC(CO)Cc2ccccc2)coc2cccc(OCC3CCCCC3)c12` (centres undefined), the inhibition in test [1] was found to be 72%. The same compound returned an IC50 on Interleukin-5 of 25.7 µM.

The compound `O=c1c(CNC(CO)c2ccccc2)coc2cccc(OCC3CCCCC3)c12` (centres undefined) returned an inhibition in test [1] of 88%. Further, the midpoint of inhibition against Interleukin-5, the IC50, lay at 18.5 µM.

For `O=c1c(CNCCCO)coc2cccc(OCC3CCCCC3)c12`, the inhibition in test [1] came out at 15%. Besides, on Interleukin-5, the half-inhibitory concentration (IC50) is greater than 50 µM.

Compound `O=c1c(CNCCCCCO)coc2cccc(OCC3CCCCC3)c12` had an inhibition in test [1] of 20%. At Interleukin-5, this compound showed an IC50 greater than 50 µM.

For the compound `CCCC(CO)NCc1coc2cccc(OCC3CCCCC3)c2c1=O` (centres undefined), the inhibition in test [1] worked out at 13%. On Interleukin-5, this compound showed an IC50 greater than 50 µM.

Turning to `O=c1c(CNCc2ccc(O)cc2)coc2cccc(OCC3CCCCC3)c12`, in test [1], the inhibition is 50%. Moreover, on Interleukin-5, the half-inhibitory concentration (IC50) was 28.5 µM.

For the compound `CC(C)(C)C(CO)NCc1coc2cccc(OCC3CCCCC3)c2c1=O` (centres undefined), in test [1], the inhibition is 65%. Further, inhibition on Interleukin-5 was half-maximal at 26.2 µM (IC50).

Consider `O=c1c(CNc2ccc(O)cc2)coc2cccc(OCC3CCCCC3)c12`, for which the inhibition in test [1] was 57%. For the same compound, half-maximal inhibition against Interleukin-5 (IC50) required 27.3 µM.

In test [2], `O=c1c(-c2ccc(O[C@@H]3O[C@H](CO)[C@@H](O)[C@H](O)[C@H]3O)cc2)coc2cc(O)cc(O)c12` [SOPHORICOSIDE] came in with an inhibition of 79.1%. Moreover, the IC50 against Interleukin-5 is 1.4 µM and 10.6 µM.

Compound `O=c1c(CNC(CCO)c2ccccc2)coc2cccc(OCC3CCCCC3)c12` (centres undefined) displayed an inhibition in test [1] of 30%. The same compound registered a 50% inhibitory concentration (IC50) on Interleukin-5 greater than 50 µM.
